Laboratory results as given in ChEMBL document CHEMBL1155293 (Eur J Med Chem, 2009).
Calls of active or inactive are those of the source.

Experiments:
[1] = Lipophilicity, log P of the compound; type: physicochemical; settings: octanol/water
Mus musculus [2] = experiment: Antinociceptive activity in Swiss mouse by inhibition of acetic acid-induced abdominal constriction at 10 mg/kg, ip after 20 mins; type: functional; settings: Abdomen, route intraperitoneal
How it was run: (§1)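 Male Swiss mice (25–30 g) were pretreated i.p. 30 min before i.p. acetic acid (0.6%): 10 mg/kg for screening, or 3, 6 and 10 mg/kg for dose-response. Controls received vehicle (0.9% NaCl and Tween 80, 10 ml/kg i.p.). Abdominal constrictions plus stretching were counted cumulatively over 20 min at 23 ± 2 °C. Inhibition is relative to controls; ID50 by linear regression.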

Mus musculus [3] = experiment: Antinociceptive activity in ip dosed Swiss mouse by inhibition of acetic acid-induced abdominal constriction after 20 mins; type: functional; settings: Abdomen, read-out: ID50 (the source's name); how it was run: as §1
Mus musculus [4] = experiment: Antinociceptive activity against formalin-induced pain in ip dosed Swiss mouse assessed as reduction of time spent in paw licking; type: functional; settings: for ED50: read-out: ID50 (the source's name)
How it was run: (§2)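 Swiss mice, 6–8 per group, housed at 22 ± 2 °C on a 12 h light/dark cycle. Compound given i.p. at 6, 10 or 30 mg/kg in Tween 80/0.9% NaCl vehicle (Tween ≤5%) before intraplantar formalin. Licking was scored for the first phase (0–5 min) and second phase (15–30 min). Mean ± SEM of six values; ID50 by linear regression with 95% confidence limits.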

Mus musculus [5] = experiment: Antinociceptive activity in Swiss mouse assessed as reduction in response latency at 10 mg/kg, ip after 30 mins by hot plate method; type: functional, organism-based; design: dose 10 mg/kg
How it was run: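 Mice received saline, morphine 10 mg/kg s.c., or test compound 10 mg/kg i.p. 30 min before testing on a hot plate at 56 ± 1 °C. Latency to hindpaw licking, paw shaking or jumping was recorded. Mice with baseline latency above 20 s were excluded; cut-off was 30 s. Mean ± SEM of six values.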

Mus musculus [6] = experiment: Antinociceptive activity in Swiss mouse by inhibition of acetic acid-induced abdominal constriction at 100 mg/kg, po after 20 mins; type: functional, Abdomen; design: scale not given: the % may be the effect or the level left
How it was run: (§3)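 Oral dosing of male Swiss mice (25–30 g) at 100, 250 and 500 mg/kg, 30 min before i.p. acetic acid (0.6%). Vehicle was Tween 80 in 0.9% NaCl. Abdominal constrictions with stretching were counted cumulatively for 20 min at 23 ± 2 °C. Inhibition is relative to vehicle controls; mean ± SEM of six values.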

Mus musculus [7] = experiment: Antinociceptive activity against capsaicin-induced neurogenic pain in ip dosed Swiss mouse by reduction of paw licking response; type: functional
How it was run: (§4)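 Capsaicin dissolved in absolute ethanol (final ≤5%), injected intraplantarly. Test compound given i.p. at 10, 30 and 60 mg/kg, 30 min before capsaicin, in Tween 80 plus 0.9% NaCl. Time spent licking the injected paw was timed over 5 min. Data are mean ± SEM; ID50 from linear regression as geometric mean with 95% confidence limits. ANOVA with Newman–Keuls test.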

Mus musculus [8] = experiment: Antinociceptive activity against capsaicin-induced neurogenic pain in Swiss mouse by reduction of paw licking response at 30 mg/kg, ip; type: functional; design: scale not given: the % may be the effect or the level left; settings: route intraperitoneal; how it was run: as §4
Mus musculus [9] = experiment: Antinociceptive activity in ip dosed Swiss mouse by inhibition of formalin induced pain after 15 to 30 mins; type: functional; settings: read-out: ID50 (the source's name); how it was run: as §2
Mus musculus [10] = experiment: Antinociceptive activity in Swiss mouse by inhibition of acetic acid-induced abdominal constriction at 500 mg/kg, po after 20 mins; type: functional, Abdomen; design: scale not given: the % may be the effect or the level left; how it was run: as §3
Mus musculus [11] = experiment: Antinociceptive activity against glutamate-induced pain in Swiss mouse assessed as reduction in time spent on paw licking and biting at 10 mg/kg, ip; type: functional; design: scale not given: the % may be the effect or the level left; settings: route intraperitoneal
How it was run: (§5)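 Dosing was i.p. at 10, 30 or 60 mg/kg, 30 min before intraplantar glutamate (30 µmol/paw) into the right hindpaw. Time spent licking or biting the injected paw was timed from 0 to 15 min. Mean ± SEM of six values; ID50 from linear regression as geometric mean with 95% confidence limits. ANOVA with Newman–Keuls test.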

Mus musculus [12] = experiment: Antinociceptive activity in Swiss mouse by inhibition of acetic acid-induced abdominal constriction at 250 mg/kg, po after 20 mins; type: functional, Abdomen; design: scale not given: the % may be the effect or the level left; how it was run: as §3
Mus musculus [13] = experiment: Antinociceptive activity in po dosed Swiss mouse by inhibition of acetic acid-induced abdominal constriction; type: functional; settings: Abdomen, read-out: ID50 (the source's name); how it was run: as §3
Mus musculus [14] = experiment: Antinociceptive activity against glutamate-induced pain in Swiss mouse assessed as reduction in time spent on paw licking and biting at 30 mg/kg, ip; type: functional; design: scale not given: the % may be the effect or the level left; settings: route intraperitoneal; how it was run: as §5
Mus musculus [15] = experiment: Antinociceptive activity against capsaicin-induced neurogenic pain in Swiss mouse by reduction of paw licking response at 60 mg/kg, ip; type: functional; design: scale not given: the % may be the effect or the level left; settings: route intraperitoneal; how it was run: as §4
Mus musculus [16] = experiment: Antinociceptive activity against formalin-induced pain in Swiss mouse assessed as reduction of time spent in paw licking and biting at 10 mg/kg, ip after 15 to 30 mins; type: functional; design: scale not given: the % may be the effect or the level left; settings: route intraperitoneal; how it was run: as §2
Mus musculus [17] = experiment: Antinociceptive activity against formalin-induced pain in Swiss mouse assessed as reduction of time spent in paw licking and biting at 30 mg/kg, ip after 15 to 30 mins; type: functional; design: scale not given: the % may be the effect or the level left; settings: route intraperitoneal; how it was run: as §2
Mus musculus [18] = experiment: Antinociceptive activity in ip dosed Swiss mouse by inhibition of formalin induced pain after 0 to 5 mins; type: functional; settings: read-out: ID50 (the source's name); how it was run: as §2
Mus musculus [19] = experiment: Antinociceptive activity against formalin-induced pain in Swiss mouse assessed as reduction of time spent in paw licking and biting at 30 mg/kg, ip after 0 to 5 mins; type: functional; design: scale not given: the % may be the effect or the level left; settings: route intraperitoneal; how it was run: as §2
Mus musculus [20] = experiment: Antinociceptive activity against glutamate-induced pain in ip dosed Swiss mouse assessed as reduction in time spent on paw licking and biting; type: functional; how it was run: as §5
Mus musculus [21] = experiment: Antinociceptive activity against formalin-induced pain in Swiss mouse assessed as reduction of time spent in paw licking and biting at 10 mg/kg, ip after 0 to 5 mins; type: functional; design: scale not given: the % may be the effect or the level left; settings: route intraperitoneal; how it was run: as §2
Mus musculus [22] = experiment: Antinociceptive activity against glutamate-induced pain in Swiss mouse assessed as reduction in time spent on paw licking and biting at 60 mg/kg, ip; type: functional; design: scale not given: the % may be the effect or the level left; settings: route intraperitoneal; how it was run: as §5
[23] = read-out: ID50 (the source's name)

Which logP [1] does the source give for CC(C)CCOC(=O)/C=C/c1ccc(O)c(O)c1 here?
The logP was 3.21.

What about the inhibition in vivo at 10 mg/kg (Mus musculus [2]) of the same compound?
Its inhibition in vivo at 10 mg/kg is 75.8%.

For COC(=O)/C=C/c1ccc(O)c(O)c1 [METHYLCAFFEATE], which logP [1] is on record?
Its logP is 1.56.

And the inhibition in vivo at 10 mg/kg (Mus musculus [2])?
The inhibition in vivo at 10 mg/kg was 54.5%.

With CC(C)OC(=O)/C=C/c1ccc(O)c(O)c1 as the compound, how does the logP [1] read?
Its logP is 2.3.

What about the inhibition in vivo at 10 mg/kg (Mus musculus [2]) of the same compound?
The inhibition in vivo at 10 mg/kg was 31%.

With O=C(/C=C/c1ccc(O)c(O)c1)OCc1ccccc1 [BENZYL CAFFEATE] as the compound, how does the logP [1] read?
The logP was 3.15.

And the inhibition in vivo at 10 mg/kg (Mus musculus [2])?
The inhibition in vivo at 10 mg/kg was 8.8%.

Which logP [1] does the source give for CCCCOC(=O)/C=C/c1ccc(O)c(O)c1 [BUTYL CAFFEATE] here?
Its logP is 2.99.

And the inhibition in vivo at 10 mg/kg (Mus musculus [2])?
Its inhibition in vivo at 10 mg/kg is 45%.

What does the source list for CC(=O)Oc1ccccc1C(=O)O [ASPIRIN]?
ED50 (Mus musculus [3]): 125 µmol/kg; logP [1]: 0.68; inhibition in vivo at 10 mg/kg (Mus musculus [2]): 35%; ED50 (Mus musculus [4]): 123 µmol/kg

Which results are given for CCOC(=O)/C=C/c1ccc(O)c(O)c1 [ETHYL CAFFEATE]?
logP [1]: 1.93; inhibition in vivo at 10 mg/kg (Mus musculus [2]): 58.1%

With CCCCCCCCCCCCOC(=O)/C=C/c1ccc(O)c(O)c1 as the compound, how does the Activity (Mus musculus [5]) read?
The Activity was “inactive”.

And the Activity (Mus musculus [6])?
Its Activity is 22.2%.

What about the Activity (Mus musculus [7]) of the same compound?
The Activity was “Dose-dependent effect”.

What about the ED50 (Mus musculus [7]; [23]) of the same compound?
The ED50 was 46.6 mg/kg.

And the Activity (Mus musculus [8])?
The Activity was 36.9%.

And the ED50 (Mus musculus [3])?
Its ED50 is 5.25 mg/kg.

What about the ED50 (Mus musculus [9]) of the same compound?
The ED50 was 23.8 mg/kg.

What about the Activity (Mus musculus [10]) of the same compound?
The Activity was 45.7%.

And the Activity (Mus musculus [11])?
Its Activity is 25.6%.

And the Activity (Mus musculus [12])?
Its Activity is 32.4%.

What about the ED50 (Mus musculus [13]) of the same compound?
Its ED50 is no less than 500 mg/kg.

What about the Activity (Mus musculus [14]) of the same compound?
Its Activity is 46.3%.

What about the Activity (Mus musculus [15]) of the same compound?
The Activity was 58.6%.

And the Activity (Mus musculus [16])?
The Activity was 34.4%.

And the Activity (Mus musculus [17])?
Its Activity is 56.8%.

What about the logP [1] of the same compound?
Its logP is 7.04.

And the ED50 (Mus musculus [18])?
Its ED50 is 26.2 mg/kg.

And the Activity (Mus musculus [19])?
Its Activity is 56.2%.

What about the Activity (Mus musculus [20]) of the same compound?
Its Activity is “Dose-dependent effect”.

And the ED50 (Mus musculus [20]; [23])?
Its ED50 is 38.4 mg/kg.

What about the inhibition in vivo at 10 mg/kg (Mus musculus [2]) of the same compound?
The inhibition in vivo at 10 mg/kg was 78.8%.

What about the Activity (Mus musculus [4]) of the same compound?
Its Activity is “Dose-dependent effect”.

And the Activity (Mus musculus [21])?
Its Activity is 20.7%.

And the Activity (Mus musculus [22])?
The Activity was 65.2%.

What does the source list for CC(C)COC(=O)/C=C/c1ccc(O)c(O)c1?
logP [1]: 2.68; inhibition in vivo at 10 mg/kg (Mus musculus [2]): 52%

With CCCCCCCCOC(=O)/C=C/c1ccc(O)c(O)c1 as the compound, how does the logP [1] read?
Its logP is 5.02.

What about the inhibition in vivo at 10 mg/kg (Mus musculus [2]) of the same compound?
Its inhibition in vivo at 10 mg/kg is 46.2%.

Which results are given for CC(=O)Nc1ccc(O)cc1 [ACETAMINOPHEN]?
ED50 (Mus musculus [3]): 133 µmol/kg; logP [1]: 1.43; inhibition in vivo at 10 mg/kg (Mus musculus [2]): 38%; ED50 (Mus musculus [4]): 120 µmol/kg

For O=C(O)/C=C/c1ccc(O)c(O)c1 [CAFFEIC ACID], which inhibition in vivo at 10 mg/kg (Mus musculus [2]) is on record?
The inhibition in vivo at 10 mg/kg was 34.6%.

With O=C(/C=C/c1ccc(O)c(O)c1)OCCc1ccccc1 [CAFFEIC ACID PHENETHYL ESTER] as the compound, how does the logP [1] read?
The logP was 3.36.

And the inhibition in vivo at 10 mg/kg (Mus musculus [2])?
Its inhibition in vivo at 10 mg/kg is 27.5%.
